Results as given in ChEMBL document CHEMBL1149862, “Guaiane sesquiterpene lactones and amino acid-sesquiterpene lactone conjugates from the aerial parts of Saussurea pulchella” (2008).

system: HCT-15; assay: Cytotoxicity against human HCT15 cells by SRB assay; format: functional; conditions: read-out: ED50 (the source's name)
Summary of the method: (§1)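 Sulforhodamine B (SRB) bioassay on cultured human cancer lines: A549 (non-small cell lung carcinoma), SK-OV-3 (ovary malignant ascites), SK-MEL-2 (skin melanoma) and HCT (colon adenocarcinoma). Cytotoxicity is reported as ED₅₀ in µM.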

SMILES	EC50 [µM]
C=C1C(=O)O[C@@H]2[C@H]3C(=C)[C@@H](O)C[C@H]3C(=C)C[C@H](O)[C@@H]12 [DESACYLCYNAROPICRIN]	11.3
C=C1[C@@H]2[C@H]3OC(=O)[C@@H](CN[C@@H](Cc4c[nH]c5ccccc45)C(=O)O)[C@@H]3[C@@H](O)CC(=C)[C@@H]2C[C@@H]1O [PULCHELLAMINE F]	> 30
C=C1[C@@H]2[C@H]3OC(=O)[C@@H](CN[C@@H](CC(N)=O)C(=O)O)[C@@H]3[C@@H](O)CC(=C)[C@@H]2C[C@@H]1O [PULCHELLAMINE A]	> 30
C=C(CO)C(=O)O[C@H]1CC(=C)[C@@H]2C[C@H](O)C(=C)[C@@H]2[C@H]2OC(=O)C(=C)[C@@H]21 [CYNAROPICRIN]	12.1
C=C1[C@@H]2[C@H]3OC(=O)[C@@H](CNCCCC(=O)O)[C@@H]3[C@@H](O)CC(=C)[C@@H]2C[C@@H]1O [PULCHELLAMINE B]	> 30
C=C1[C@@H]2[C@H]3OC(=O)[C@H](C)[C@@H]3[C@@H](OC(=O)C(C)(O)CO)CC(=C)[C@@H]2C[C@@H]1O (stereo not given in full)	> 30
COc1cccc2c1C(=O)c1c(O)c3c(c(O)c1C2=O)C[C@@](O)(C(=O)CO)C[C@@H]3O[C@H]1C[C@H](N)[C@H](O)[C@H](C)O1 [DOXORUBICIN]	0.164
C=C1C(=O)O[C@@H]2[C@H]3C(=C)[C@@H](O)C[C@H]3C(=C)C[C@H](OC(=O)CC(C)(C)O)[C@@H]12	14.2
C=C1[C@@H]2[C@H]3OC(=O)[C@@H](CN[C@@H](Cc4ccccc4)C(=O)O)[C@@H]3[C@@H](O)CC(=C)[C@@H]2C[C@@H]1O [PULCHELLAMINES D]	> 30
C=C1[C@@H]2[C@H]3OC(=O)[C@H](C)[C@@H]3[C@@H](O[C@@H]3O[C@H](CO)[C@@H](O)[C@H](O)[C@H]3O)CC(=C)[C@@H]2C[C@@H]1O	> 30
C=C1[C@@H]2[C@H]3OC(=O)[C@@H](CN[C@H](C(=O)O)[C@H](C)CC)[C@@H]3[C@@H](O)CC(=C)[C@@H]2C[C@@H]1O [PULCHELLAMINE G]	> 30
C=C1C(=O)O[C@@H]2[C@H]3C(=C)[C@H](O)C[C@H]3C(=C)C[C@H](OC(=O)C(C)(O)CO)[C@@H]12 (stereo not given in full)	28.8
C=C1[C@@H]2[C@H]3OC(=O)[C@H](C)[C@@H]3[C@@H](O)CC(=C)[C@@H]2C[C@@H]1O	> 30
C=C1[C@@H]2[C@H]3OC(=O)[C@@H](CN4CCC[C@H]4C(=O)O)[C@@H]3[C@@H](OC(=O)C(C)(O)CO)CC(=C)[C@@H]2C[C@@H]1O (stereo not given in full) [PULCHELLAMINE C]	18.3
C=C1[C@@H]2[C@H]3OC(=O)[C@@H](CN[C@H](C(=O)O)C(C)C)[C@@H]3[C@@H](O)CC(=C)[C@@H]2C[C@@H]1O [PULCHELLAMINE E]	> 30

system: SK-MEL-2; assay: Cytotoxicity against human SK-MEL-2 cells by SRB assay; format: functional; conditions: read-out: ED50 (the source's name); summary of the method: as §1

SMILES	EC50 [µM]
C=C1C(=O)O[C@@H]2[C@H]3C(=C)[C@@H](O)C[C@H]3C(=C)C[C@H](O)[C@@H]12 [DESACYLCYNAROPICRIN]	9.74
C=C1[C@@H]2[C@H]3OC(=O)[C@@H](CN[C@@H](Cc4c[nH]c5ccccc45)C(=O)O)[C@@H]3[C@@H](O)CC(=C)[C@@H]2C[C@@H]1O [PULCHELLAMINE F]	18.6
C=C1[C@@H]2[C@H]3OC(=O)[C@@H](CN[C@@H](CC(N)=O)C(=O)O)[C@@H]3[C@@H](O)CC(=C)[C@@H]2C[C@@H]1O [PULCHELLAMINE A]	> 30
C=C(CO)C(=O)O[C@H]1CC(=C)[C@@H]2C[C@H](O)C(=C)[C@@H]2[C@H]2OC(=O)C(=C)[C@@H]21 [CYNAROPICRIN]	4.07
C=C1[C@@H]2[C@H]3OC(=O)[C@@H](CNCCCC(=O)O)[C@@H]3[C@@H](O)CC(=C)[C@@H]2C[C@@H]1O [PULCHELLAMINE B]	> 30
C=C1[C@@H]2[C@H]3OC(=O)[C@H](C)[C@@H]3[C@@H](OC(=O)C(C)(O)CO)CC(=C)[C@@H]2C[C@@H]1O (stereo not given in full)	> 30
COc1cccc2c1C(=O)c1c(O)c3c(c(O)c1C2=O)C[C@@](O)(C(=O)CO)C[C@@H]3O[C@H]1C[C@H](N)[C@H](O)[C@H](C)O1 [DOXORUBICIN]	0.117
C=C1C(=O)O[C@@H]2[C@H]3C(=C)[C@@H](O)C[C@H]3C(=C)C[C@H](OC(=O)CC(C)(C)O)[C@@H]12	6.78
C=C1[C@@H]2[C@H]3OC(=O)[C@@H](CN[C@@H](Cc4ccccc4)C(=O)O)[C@@H]3[C@@H](O)CC(=C)[C@@H]2C[C@@H]1O [PULCHELLAMINES D]	> 30
C=C1[C@@H]2[C@H]3OC(=O)[C@H](C)[C@@H]3[C@@H](O[C@@H]3O[C@H](CO)[C@@H](O)[C@H](O)[C@H]3O)CC(=C)[C@@H]2C[C@@H]1O	> 30
C=C1[C@@H]2[C@H]3OC(=O)[C@@H](CN[C@H](C(=O)O)[C@H](C)CC)[C@@H]3[C@@H](O)CC(=C)[C@@H]2C[C@@H]1O [PULCHELLAMINE G]	> 30
C=C1C(=O)O[C@@H]2[C@H]3C(=C)[C@H](O)C[C@H]3C(=C)C[C@H](OC(=O)C(C)(O)CO)[C@@H]12 (stereo not given in full)	10.5
C=C1[C@@H]2[C@H]3OC(=O)[C@H](C)[C@@H]3[C@@H](O)CC(=C)[C@@H]2C[C@@H]1O	> 30
C=C1[C@@H]2[C@H]3OC(=O)[C@@H](CN4CCC[C@H]4C(=O)O)[C@@H]3[C@@H](OC(=O)C(C)(O)CO)CC(=C)[C@@H]2C[C@@H]1O (stereo not given in full) [PULCHELLAMINE C]	5.73
C=C1[C@@H]2[C@H]3OC(=O)[C@@H](CN[C@H](C(=O)O)C(C)C)[C@@H]3[C@@H](O)CC(=C)[C@@H]2C[C@@H]1O [PULCHELLAMINE E]	> 30

system: A549; assay: Cytotoxicity against human A549 cells by SRB assay; format: functional; conditions: read-out: ED50 (the source's name); summary of the method: as §1

SMILES	EC50 [µM]
C=C1C(=O)O[C@@H]2[C@H]3C(=C)[C@@H](O)C[C@H]3C(=C)C[C@H](O)[C@@H]12 [DESACYLCYNAROPICRIN]	25.7
C=C1[C@@H]2[C@H]3OC(=O)[C@@H](CN[C@@H](Cc4c[nH]c5ccccc45)C(=O)O)[C@@H]3[C@@H](O)CC(=C)[C@@H]2C[C@@H]1O [PULCHELLAMINE F]	> 30
C=C1[C@@H]2[C@H]3OC(=O)[C@@H](CN[C@@H](CC(N)=O)C(=O)O)[C@@H]3[C@@H](O)CC(=C)[C@@H]2C[C@@H]1O [PULCHELLAMINE A]	> 30
C=C(CO)C(=O)O[C@H]1CC(=C)[C@@H]2C[C@H](O)C(=C)[C@@H]2[C@H]2OC(=O)C(=C)[C@@H]21 [CYNAROPICRIN]	24.5
C=C1[C@@H]2[C@H]3OC(=O)[C@@H](CNCCCC(=O)O)[C@@H]3[C@@H](O)CC(=C)[C@@H]2C[C@@H]1O [PULCHELLAMINE B]	> 30
C=C1[C@@H]2[C@H]3OC(=O)[C@H](C)[C@@H]3[C@@H](OC(=O)C(C)(O)CO)CC(=C)[C@@H]2C[C@@H]1O (stereo not given in full)	> 30
COc1cccc2c1C(=O)c1c(O)c3c(c(O)c1C2=O)C[C@@](O)(C(=O)CO)C[C@@H]3O[C@H]1C[C@H](N)[C@H](O)[C@H](C)O1 [DOXORUBICIN]	0.007
C=C1C(=O)O[C@@H]2[C@H]3C(=C)[C@@H](O)C[C@H]3C(=C)C[C@H](OC(=O)CC(C)(C)O)[C@@H]12	> 30
C=C1[C@@H]2[C@H]3OC(=O)[C@@H](CN[C@@H](Cc4ccccc4)C(=O)O)[C@@H]3[C@@H](O)CC(=C)[C@@H]2C[C@@H]1O [PULCHELLAMINES D]	> 30
C=C1[C@@H]2[C@H]3OC(=O)[C@H](C)[C@@H]3[C@@H](O[C@@H]3O[C@H](CO)[C@@H](O)[C@H](O)[C@H]3O)CC(=C)[C@@H]2C[C@@H]1O	> 30
C=C1[C@@H]2[C@H]3OC(=O)[C@@H](CN[C@H](C(=O)O)[C@H](C)CC)[C@@H]3[C@@H](O)CC(=C)[C@@H]2C[C@@H]1O [PULCHELLAMINE G]	> 30
C=C1C(=O)O[C@@H]2[C@H]3C(=C)[C@H](O)C[C@H]3C(=C)C[C@H](OC(=O)C(C)(O)CO)[C@@H]12 (stereo not given in full)	> 30
C=C1[C@@H]2[C@H]3OC(=O)[C@H](C)[C@@H]3[C@@H](O)CC(=C)[C@@H]2C[C@@H]1O	> 30
C=C1[C@@H]2[C@H]3OC(=O)[C@@H](CN4CCC[C@H]4C(=O)O)[C@@H]3[C@@H](OC(=O)C(C)(O)CO)CC(=C)[C@@H]2C[C@@H]1O (stereo not given in full) [PULCHELLAMINE C]	27.6
C=C1[C@@H]2[C@H]3OC(=O)[C@@H](CN[C@H](C(=O)O)C(C)C)[C@@H]3[C@@H](O)CC(=C)[C@@H]2C[C@@H]1O [PULCHELLAMINE E]	> 30

system: SK-OV-3; assay: Cytotoxicity against human SKOV3 cells by SRB assay; format: functional; conditions: read-out: ED50 (the source's name); summary of the method: as §1

SMILES	EC50 [µM]
C=C1C(=O)O[C@@H]2[C@H]3C(=C)[C@@H](O)C[C@H]3C(=C)C[C@H](O)[C@@H]12 [DESACYLCYNAROPICRIN]	11.3
C=C1[C@@H]2[C@H]3OC(=O)[C@@H](CN[C@@H](Cc4c[nH]c5ccccc45)C(=O)O)[C@@H]3[C@@H](O)CC(=C)[C@@H]2C[C@@H]1O [PULCHELLAMINE F]	24.2
C=C1[C@@H]2[C@H]3OC(=O)[C@@H](CN[C@@H](CC(N)=O)C(=O)O)[C@@H]3[C@@H](O)CC(=C)[C@@H]2C[C@@H]1O [PULCHELLAMINE A]	> 30
C=C(CO)C(=O)O[C@H]1CC(=C)[C@@H]2C[C@H](O)C(=C)[C@@H]2[C@H]2OC(=O)C(=C)[C@@H]21 [CYNAROPICRIN]	7.42
C=C1[C@@H]2[C@H]3OC(=O)[C@@H](CNCCCC(=O)O)[C@@H]3[C@@H](O)CC(=C)[C@@H]2C[C@@H]1O [PULCHELLAMINE B]	> 30
C=C1[C@@H]2[C@H]3OC(=O)[C@H](C)[C@@H]3[C@@H](OC(=O)C(C)(O)CO)CC(=C)[C@@H]2C[C@@H]1O (stereo not given in full)	> 30
COc1cccc2c1C(=O)c1c(O)c3c(c(O)c1C2=O)C[C@@](O)(C(=O)CO)C[C@@H]3O[C@H]1C[C@H](N)[C@H](O)[C@H](C)O1 [DOXORUBICIN]	0.056
C=C1C(=O)O[C@@H]2[C@H]3C(=C)[C@@H](O)C[C@H]3C(=C)C[C@H](OC(=O)CC(C)(C)O)[C@@H]12	12.4
C=C1[C@@H]2[C@H]3OC(=O)[C@@H](CN[C@@H](Cc4ccccc4)C(=O)O)[C@@H]3[C@@H](O)CC(=C)[C@@H]2C[C@@H]1O [PULCHELLAMINES D]	> 30
C=C1[C@@H]2[C@H]3OC(=O)[C@H](C)[C@@H]3[C@@H](O[C@@H]3O[C@H](CO)[C@@H](O)[C@H](O)[C@H]3O)CC(=C)[C@@H]2C[C@@H]1O	> 30
C=C1[C@@H]2[C@H]3OC(=O)[C@@H](CN[C@H](C(=O)O)[C@H](C)CC)[C@@H]3[C@@H](O)CC(=C)[C@@H]2C[C@@H]1O [PULCHELLAMINE G]	> 30
C=C1C(=O)O[C@@H]2[C@H]3C(=C)[C@H](O)C[C@H]3C(=C)C[C@H](OC(=O)C(C)(O)CO)[C@@H]12 (stereo not given in full)	18
C=C1[C@@H]2[C@H]3OC(=O)[C@H](C)[C@@H]3[C@@H](O)CC(=C)[C@@H]2C[C@@H]1O	> 30
C=C1[C@@H]2[C@H]3OC(=O)[C@@H](CN4CCC[C@H]4C(=O)O)[C@@H]3[C@@H](OC(=O)C(C)(O)CO)CC(=C)[C@@H]2C[C@@H]1O (stereo not given in full) [PULCHELLAMINE C]	11.8
C=C1[C@@H]2[C@H]3OC(=O)[C@@H](CN[C@H](C(=O)O)C(C)C)[C@@H]3[C@@H](O)CC(=C)[C@@H]2C[C@@H]1O [PULCHELLAMINE E]	> 30
